pIC50: −log10 of the molar value.

Chain of Thymidine phosphorylase (P07650 whole entry): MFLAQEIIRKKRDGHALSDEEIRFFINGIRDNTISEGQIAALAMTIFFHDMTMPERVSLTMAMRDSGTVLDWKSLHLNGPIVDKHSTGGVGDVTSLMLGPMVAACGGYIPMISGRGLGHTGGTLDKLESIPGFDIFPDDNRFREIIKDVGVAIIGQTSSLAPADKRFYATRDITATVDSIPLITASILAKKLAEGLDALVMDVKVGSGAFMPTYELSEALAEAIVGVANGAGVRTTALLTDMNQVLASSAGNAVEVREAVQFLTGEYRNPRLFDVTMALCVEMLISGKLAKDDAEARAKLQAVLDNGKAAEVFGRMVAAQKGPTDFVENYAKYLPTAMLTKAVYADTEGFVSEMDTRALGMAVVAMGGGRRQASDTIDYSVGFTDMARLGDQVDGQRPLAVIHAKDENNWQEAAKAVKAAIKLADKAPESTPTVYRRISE

The first assay addresses Thymidine phosphorylase (Escherichia coli K-12, UniProt P07650). As to the kind of experiment: Inhibition of Escherichia coli thymidine phosphorylase using […] as substrate after 10 mins by spectrophotometric analysis. An outline of the steps: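 Commercial E. coli TP in potassium phosphate buffer, pH 7.4, with […] substrate (1.5 mM stock). Test material incubated with the reaction mix for 10 min at 25 °C. Absorbance at 290 nm then read continuously at 10, 20 and 30 min. Substrate-free blanks were subtracted. Run in triplicate; IC50 given as mean ± SEM of three independent experiments.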
Turning to `COc1ccccc1NCn1nc(-c2ccccc2)oc1=S`, the pIC50 is 4.06. The molecule `Cc1ccc(NCn2nc(-c3ccccc3)oc2=S)cc1C` had a pIC50 of 4.39. Same read-out and setting: the same measure for `Cc1ccc(-c2nn(CNc3ccccc3)c(=S)o2)cc1`: 3.98. Still for that read-out and setting: the same measure for `Cc1ccc(-c2nn(CNc3ccc(Cl)c(Cl)c3)c(=S)o2)cc1`: 3.87; for `COc1ccc([N+](=O)[O-])cc1NCn1nc(-c2ccc(C)cc2)oc1=S`: 4.84.

`S=c1oc(-c2ccccc2Br)nn1CNc1ccc(Br)cc1` showed a pIC50 of 4.58. Take `S=c1oc(-c2ccc(Cl)cc2)nn1CNc1ccccc1Cl`: the pIC50 is 4.33. Still for that read-out and setting: the same measure for `COc1cc(-c2nn(CNc3ccccc3C)c(=S)o2)cc(OC)c1OC`: 3.93; for `Cc1ccc(-c2nn(CNc3cccc(C)c3C)c(=S)o2)cc1`: 4.63. Same read-out and setting: the result for `S=c1oc(-c2ccccc2Br)nn1CNc1ccccc1Cl` reads 4.66; that for `COc1cccc(NCn2nc(-c3ccccc3)oc2=S)c1`, 4.39. Same read-out and setting: the result for `Cc1ccc(NCn2nc(-c3ccc(C)cc3)oc2=S)cc1` reads 4.26; that for `COc1cccc(NCn2nc(-c3ccc(C)cc3)oc2=S)c1`, 4.07.

Consider `COc1ccccc1NCn1nc(-c2ccccc2Br)oc1=S`, for which the pIC50 is 4.75. Same read-out and setting: the same measure for `COc1cc(-c2nn(CNCCc3ccccc3)c(=S)o2)cc(OC)c1OC`: 4.16; for `COc1ccccc1NCn1nc(-c2ccc(Cl)cc2)oc1=S`: 4.05. In turn, `S=c1oc(-c2ccc(Cl)cc2)nn1CNc1ccc(Br)cc1` gave a pIC50 of 3.76. The molecule `Cc1ccccc1NCn1nc(-c2ccc(Cl)cc2)oc1=S` had a pIC50 of 4.24. Still for that read-out and setting: the same measure for `Oc1ccccc1-c1nn(CNc2ccccc2Cl)c(=S)o1`: 3.88; for `Cc1ccc(-c2nn(CNc3ccc(C)c(C)c3)c(=S)o2)cc1`: 4.08. Still for that read-out and setting: the result for `S=c1oc(-c2ccccc2)nn1CNc1ccccc1Cl` reads 3.93.

The target in the next assay is Thymidine phosphorylase (Escherichia coli K-12) (UniProt P07650). As to the kind of experiment: Ratio of 7-deazaxanthine IC50 to compound IC50 for Escherichia coli thymidine phosphorylase using […] as substrate after 10 mins by spectrophotometric analysis.
Chain of Thymidine phosphorylase (Escherichia coli K-12) (P07650 whole entry, looked up): as the sequence (P07650 whole entry) above
`COc1ccc([N+](=O)[O-])cc1NCn1nc(-c2ccc(C)cc2)oc1=S`: the Ratio IC50 is 2.5.
